In paper PMC3115796 (The Journal of Cell Biology, 2011):
“Also recorded” adds a separate entry of the source. Blank lines part the entries; values can stand above or below the substance they belong to. Ends that are not written are not given here.

Columns and labels:
[1] = test system: SLAIN2 C terminus / full-length CLIP-170; experiment: GST-SLAIN2 pull-down of CLIPs and full-length CLIP-170; format: binding
[2] = molecular target: T1, CLIPCG2 (second CAP-Gly domain of CLIP-170) (Homo sapiens, UniProt P30622); experiment: ITC of SLAIN2c with second CAP-Gly domain of CLIP-170; format: binding
T1 sequence (P30622 210-282): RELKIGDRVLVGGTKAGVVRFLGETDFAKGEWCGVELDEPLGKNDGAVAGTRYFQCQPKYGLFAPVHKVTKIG

[3] = molecular target: T2, CLIPCG1 (first CAP-Gly domain of CLIP-170) (Homo sapiens, UniProt P30622); experiment: ITC of SLAIN2c with first CAP-Gly domain of CLIP-170; format: binding
T2 sequence (P30622 56-128): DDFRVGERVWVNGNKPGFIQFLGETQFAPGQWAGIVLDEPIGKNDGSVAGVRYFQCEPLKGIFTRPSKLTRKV

SLAIN2 in 3T3 cells = experiment: siRNA knockdown in mouse 3T3 cells; format: cell-based; conditions: siRNA 5 nM, 72 h
Method in brief: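 Mouse Swiss 3T3 cells were cultured in 45% DME, 45% Ham's F10 and 10% FCS. Cells were blocked in interphase with 2 mM thymidine, added 1 d after transfection, for 2 d.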

[4] = test system: p150CG (CAP-Gly domain of dynactin large subunit p150^Glued); experiment: ITC of SLAIN2c with CAP-Gly domain of p150Glued; format: binding, human; conditions: ITC in PBS, 25°C
[5] = molecular target: T3, CLIPCG12 (both CAP-Gly domains of CLIP-170) (Homo sapiens, UniProt P30622); experiment: ITC of SLAIN2c with double CAP-Gly construct of CLIP-170; format: binding
T3 sequence (P30622 48-300): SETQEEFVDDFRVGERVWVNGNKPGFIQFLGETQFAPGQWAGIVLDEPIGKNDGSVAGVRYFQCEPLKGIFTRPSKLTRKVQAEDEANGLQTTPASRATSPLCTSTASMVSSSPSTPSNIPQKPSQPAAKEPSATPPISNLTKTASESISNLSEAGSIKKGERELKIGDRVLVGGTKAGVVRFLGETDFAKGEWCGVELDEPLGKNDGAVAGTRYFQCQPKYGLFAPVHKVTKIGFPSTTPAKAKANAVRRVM

Substance: GFP–CLIP-115: full-length rat CLIP-115 [reference compound]
association with SLAIN2 C terminus [1]: associated with the SLAIN2 C terminus

binding by ITC (in words) ([2]; ITC in PBS, 25°C): abrogates binding
binding by ITC (in words) ([3]; ITC in PBS, 25°C): abrogates binding
Substance: SLAIN2c-W576A (GSMKDDSAKDGCY)

Substance: SLAIN2 siRNA#2: siRNA target sequence 5′-CUCUAUAGAUAGUGAGUUA-3′ (chemistry not given here)
depletion of SLAIN2 (SLAIN2 in 3T3 cells): efficiently deplete SLAIN2

Substance: GSMKDDSWKDGCY-OH [SLAIN2c]
binding by ITC (in words) [4]: only very weak binding; also recorded: more weakly than the two CAP-Gly domains of CLIP-170
Kd (in words) [5]: comparable
Kd (in words) ([2]; ITC): micromolar range
Kd (in words) ([3]; ITC): micromolar range
